In brackets after ≈: the same amount, converted by molar mass.
Columns and labels:
Enterobacter cloacae = assay: In vitro antibacterial activity against Enterobacter cloacae A 9656; format: functional
[1] = Compound was evaluated in vivo in blood samples from the orbital sinus for its half life after 40 mg/kg of intramuscular administration in mice.; format: ADME, organism-based; set-up: dose 40 mg/kg, route intramuscular; settings: mouse, im
Klebsiella pneumoniae = assay: In vitro antibacterial activity against Klebsiella pneumoniae A 9664; format: functional
Enterococcus faecalis [2] = assay: In vitro antibacterial activity against Enterococcus faecalis A 9809; format: functional
Bacteroides fragilis = assay: Compound was tested in vitro for its antibacterial activity (minimum inhibitory concentration) against Bacteroides fragilis A 22862.; format: functional; settings: A22862
Pseudomonas aeruginosa [3] = assay: Compound was tested for the dose to protect 50% of mice from lethal infection against Pseudomonas aeruginosa A9843 after peroral administration to OF1-strain of female Swiss mice.; format: functional; settings: po, read-out: PD50
Outline: (§1)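 Compounds dissolved in sterile water and given orally to female OF1 Swiss mice weighing 18-25 g, five mice per group.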

Staphylococcus aureus [4] = assay: In vitro antibacterial activity (minimum inhibitory concentration, MIC) against Staphylococcus aureus A 9537.; format: functional
in vivo [5] = settings: mouse, po, 40 mg/kg
[6] = Compound was evaluated in vivo in blood samples from the orbital sinus for its concentration after a intramuscular administration 40 mg/kg in mice; format: ADME, organism-based; set-up: dose 40 mg/kg, route intramuscular; settings: mouse, im
Outline: (§2)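 Mice were dosed at 40 mg/kg, either orally with a blunt needle and syringe or intramuscularly, with separate groups for each route. Blood was drawn from the orbital sinus at 5, 15, 30, 60, 120 and 180 min. Urine was pooled over 24 h. Drug levels were measured by agar disk diffusion microbioassay with Salmonella enteritidis A9531 as the assay organism.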

in vivo [7] = settings: dog, po, 25 mg/kg
Staphylococcus aureus [8] = assay: Compound was tested for the dose to protect 50% of mice from lethal infection against Staphylococcus aureus A 9606 after peroral administration to OF1-strain of female Swiss mice.; format: functional; settings: po, read-out: PD50; outline: as §1
Mus musculus [9] = assay: Compound was evaluated in vivo in urine sample collected over 24 hours for its concentration after 40 mg/kg intramuscular administration to mice; format: functional; outline: as §2
Morganella morganii = assay: In vitro antibacterial activity against Morganella morganii A 15153; format: functional
Proteus mirabilis = assay: In vitro antibacterial activity (minimum inhibitory concentration, MIC) against Proteus mirabilis A 9900; format: functional
Canis familiaris [10] = assay: Compound was evaluated in vivo in urine sample collected over 24 hours for its concentration after 25 mg/kg peroral administration to dogs.; settings: route oral
Escherichia coli [11] = assay: In vitro antibacterial activity against Escherichia coli A 15119; format: functional
in vivo [12] = settings: dog, po, 25 mg/kg; remark: listed apart in the source
Serratia marcescens = assay: In vitro antibacterial activity (minimum inhibitory concentration) against Serratia marcescens A 20019.; format: functional
Streptococcus pneumoniae = assay: In vitro antibacterial activity against Streptococcus pneumoniae A 9585; format: functional
Pseudomonas aeruginosa [13] = assay: Compound was tested in vitro for its antibacterial activity (minimum inhibitory concentration, MIC) against Pseudomonas aeruginosa A 9843; format: functional
Mus musculus [14] = organism: Mus musculus; settings: in vivo, po, 40 mg/kg
[15] = Compound was tested for the dose to protect 50% of mice from lethal infection against Streptococcus pneumoniae after peroral administration to OF1-strain of female Swiss mice.; format: functional; settings: po, read-out: PD50; outline: as §1
Mus musculus [16] = assay: Compound was evaluated in vivo in blood samples from the orbital sinus for its concentration using Area under the time-concentration curve after 40 mg/kg intramuscular administration to mice; format: ADME, organism-based; set-up: dose 40 mg/kg, route intramuscular; settings: im; outline: as §2
Staphylococcus aureus [17] = assay: In vitro antibacterial activity against Staphylococcus aureus A 24227; format: functional
Canis familiaris [18] = organism: Canis familiaris; settings: dog, in vivo, po, 25 mg/kg
Mus musculus [19] = assay: Compound was evaluated in vivo in urine sample collected over 24 hours for its concentration after 40 mg/kg peroral administration to mice; format: functional; settings: route oral; outline: as §2
Haemophilus influenzae = assay: In vitro antibacterial activity against Haemophilus influenzae A 21515; format: functional
Mus musculus [20] = assay: Compound was evaluated in vivo in urine sample collected over 24 hours for its concentration after 40 mg/kg an intramuscular administration to mice; format: functional; outline: as §2
[21] = Compound was evaluated in vivo in blood samples from the orbital sinus for its concentration after an intramuscular administration of 40 mg/kg in mice.; format: ADME, organism-based; set-up: dose 40 mg/kg, route intramuscular; settings: mouse, im; outline: as §2
Escherichia coli [22] = assay: Compound was tested for the dose to protect 50% of mice from lethal infection against Escherichia coli A 15119 after peroral administration to OF1-strain of female Swiss mice.; format: functional; settings: po, read-out: PD50; outline: as §1
in vivo [23] = settings: mouse, blood, po, 40 mg/kg
[24] = Compound was evaluated in vivo in blood samples from the orbital sinus for its concentration after a peroral administration of 40 mg/kg in mice; format: ADME, organism-based; set-up: dose 40 mg/kg, route oral; settings: mouse, po; outline: as §2
Enterococcus faecalis [25] = assay: Compound was tested in vitro for its antibacterial activity (minimum inhibitory concentration) against Enterococcus faecalis A 9809 (gram positive).; format: functional
[26] = Compound was evaluated in vivo in blood samples from the orbital sinus for its concentration after an intramuscular administration of 40 mg/kg in mice; format: ADME, organism-based; set-up: dose 40 mg/kg, route intramuscular; settings: mouse, im; outline: as §2

| Compound | MIC (Enterobacter cloacae) [µg/mL] | half-life [1] [h] | MIC (Klebsiella pneumoniae) [µg/mL] | MIC (Enterococcus faecalis [2]) [µg/mL] | MIC (Bacteroides fragilis) [µg/mL] | ED50 (Pseudomonas aeruginosa [3]) [mg/kg] | MIC (Staphylococcus aureus [4]) [µg/mL] | ED50 (Staphylococcus aureus [8]) [mg/kg] | MIC (Morganella morganii) [µg/mL] | MIC (Proteus mirabilis) [µg/mL] | MIC (Escherichia coli [11]) [µg/mL] | MIC (Serratia marcescens) [µg/mL] | MIC (Streptococcus pneumoniae) [µg/mL] | MIC (Pseudomonas aeruginosa [13]) [µg/mL] | AUC (Mus musculus [14]) [ng·h/mL] | ED50 [15] [mg/kg] | AUC (Mus musculus [16]) [ng·h/mL] | MIC (Staphylococcus aureus [17]) [µg/mL] | UR (Mus musculus [19]) [%] | MIC (Haemophilus influenzae) [µg/mL] | also measured |
| --- | --- | --- | --- | --- | --- | --- | --- | --- | --- | --- | --- | --- | --- | --- | --- | --- | --- | --- | --- | --- | --- |
| CC(C)(CF)n1cc(C(=O)O)c(=O)c2cc(F)c(N3CC[C@H](N)C3)cc21.CS(=O)(=O)O | 0.004 | 1.82 | 0.004 | 0.13 | 2 | 23.7 | 0.03 | 26.4 | 0.002 | 0.004 | 0.002 | 0.016 | 0.06 | 0.13 | 600 | > 50 | 14000 | 0.016 | 4 | 0.016 | Cmax (in vivo [5]; blood): 1000 ng/mL; Cmax [6]: 8000 ng/mL; half-life (in vivo [7]): 7 h; UR (Mus musculus [9]): 27%; UR (Canis familiaris [10]): 4.6%; Cmax (in vivo [12]): 600 ng/mL; AUC (Canis familiaris [18]): 7300 ng·h/mL; S: 370 µg/mL |
| CC(C)(C)n1cc(C(=O)O)c(=O)c2cc(F)c(N3CC[C@H](N)C3)cc21.CS(=O)(=O)O | 0.06 | 0.9 | 0.5 | 0.13 | 8 | 10.2 | 0.008 | 14.4 | 0.13 | 0.06 | 0.016 | 0.13 | 0.06 | 0.25 | 5000 | > 25 | 15000 | 0.03 | 14 | 0.008 | UR (Mus musculus [20]): 24%; Cmax [21]: 6000 ng/mL; ED50 (Escherichia coli [22]): 9.5 mg/kg; half-life (in vivo [7]): 4 h; UR (Canis familiaris [10]): 7.7%; Cmax (in vivo [12]): 2800 ng/mL; half-life (in vivo [23]): 1.1 h; AUC (Canis familiaris [18]): 30000 ng·h/mL; S: 250 µg/mL; Cmax [24]: 3000 ng/mL |
| CC(C)(C)n1cc(C(=O)O)c(=O)c2cc(F)c(N3C[C@H]4CC3CN4)cc21 | 0.25 (≈ 0.696 µM) |  | 0.13 (≈ 0.362 µM) |  |  |  | 0.5 (≈ 1.39 µM) |  | 2 (≈ 5.56 µM) | 4 (≈ 11.1 µM) | 0.5 (≈ 1.39 µM) | 4 (≈ 11.1 µM) |  | 0.5 (≈ 1.39 µM) |  |  |  |  |  |  | MIC (Enterococcus faecalis [25]): 2 µg/mL (≈ 5.56 µM) |
| CC(C)(CF)n1cc(C(=O)O)c(=O)c2cc(F)c(N3CC4C[C@@H]3CN4)nc21.Cl | 0.13 |  | 0.25 | 2 | 8 | 4.9 | 0.25 | 25 | 0.25 | 0.5 | 0.06 | 0.25 | 0.5 | 0.5 | 7000 | 57.4 | 20000 | 2 |  | 0.13 | ED50 (Escherichia coli [22]): 2.4 mg/kg; Cmax (in vivo [5]; blood): 4000 ng/mL; Cmax [26]: 8000 ng/mL; S: 200 µg/mL |
| CC(C)(C)n1cc(C(=O)O)c(=O)c2cc(F)c(N3C[C@H]4C[C@@H]3CN4)nc21 | 0.016 (≈ 0.0444 µM) | 1.58 | 0.016 (≈ 0.0444 µM) | 0.5 (≈ 1.39 µM) | 4 (≈ 11.1 µM) | 4.7 | 0.03 (≈ 0.0832 µM) | 1.6 | 0.06 (≈ 0.166 µM) | 0.06 (≈ 0.166 µM) | 0.008 (≈ 0.0222 µM) | 0.06 (≈ 0.166 µM) | 0.13 (≈ 0.361 µM) | 0.25 (≈ 0.694 µM) | 14000 | 29.7 | 25000 | 0.03 (≈ 0.0832 µM) | 34 | 0.03 (≈ 0.0832 µM) | ED50 (Escherichia coli [22]): 1.8 mg/kg; Cmax (in vivo [5]; blood): 10000 ng/mL; half-life (in vivo [7]): 4.5 h; UR (Mus musculus [9]): 39%; UR (Canis familiaris [10]): 20%; Cmax (in vivo [12]): 5600 ng/mL; half-life (in vivo [23]): 1.6 h; Cmax [26]: 13000 ng/mL; AUC (Canis familiaris [18]): 55000 ng·h/mL; S: 80 µg/mL |
| O=C(O)c1cn(C2CC2)c2cc(N3CCNCC3)c(F)cc2c1=O [CIPROFLOXACIN] |  |  | 0.06 (≈ 0.181 µM) | 0.5 (≈ 1.51 µM) | 4 (≈ 12.1 µM) | 2.6 | 0.06 (≈ 0.181 µM) | 31 |  | 0.008 (≈ 0.0241 µM) |  | 0.03 (≈ 0.0905 µM) | 0.25 (≈ 0.754 µM) |  | 7000 | > 69 | 21000 | 0.13 (≈ 0.392 µM) | 30 | 0.03 (≈ 0.0905 µM) | ED50 (Escherichia coli [22]): 0.4 mg/kg; Cmax (in vivo [5]; in vivo): 6000 ng/mL; UR (Mus musculus [9]): 46%; UR (Canis familiaris [10]): 17%; Cmax (in vivo [12]): 3000 ng/mL; Cmax [26]: 15000 ng/mL |
| CN1CCN(c2c(F)cc3c(=O)c(C(=O)O)cn(CCF)c3c2F)CC1 [FLEROXACIN] | 0.13 (≈ 0.352 µM) | 1.02 | 0.13 (≈ 0.352 µM) | 8 (≈ 21.7 µM) | 1 (≈ 2.71 µM) |  | 0.06 (≈ 0.162 µM) |  | 0.03 (≈ 0.0812 µM) | 0.06 (≈ 0.162 µM) | 0.03 (≈ 0.0812 µM) | 0.13 (≈ 0.352 µM) | 2 (≈ 5.42 µM) | 2 (≈ 5.42 µM) | 23000 |  | 32000 | 0.25 (≈ 0.677 µM) | 51 | 0.13 (≈ 0.352 µM) | Cmax (in vivo [5]; blood): 12000 ng/mL; Cmax [6]: 20000 ng/mL; UR (Mus musculus [9]): 64%; half-life (in vivo [23]): 0.967 h |

From ChEMBL document CHEMBL1125733, “Fluoronaphthyridines and -quinolones as antibacterial agents. 3. Synthesis and structure-activity relationships of new 1-(1,1-dimethyl-2-fluoroethyl), 1-[1-methyl-1-(fluoromethyl)-2-fluoroethyl], and 1-[1,1-(difluoromethyl)-2-fluoroethyl] substituted derivatives” (J Med Chem, 1991)
